Source: PubChem BioAssay
In the library only some 3.5% were active in any assay of this set; here they are far more common.
DENV2 CPE = DENV2-induced cell death inhibition. DENV2-infected cells, cytopathic effect rescue, plate reader. CPE inhibition, % at 9.99 µM. 350,000 tested, 1.7% active. AID 651640; in the data active means CPE inhibition above about 20%, passing the limit was not always enough; tested in BHK-21 cells;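 further: 0% = median of neutral control wells and 100% = median of positive control wells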
PGC1a acetyl inh = lowers PGC1a acetylation signal in U2OS cells | AlphaScreen anti-acetyl-lysine; with virally co-expressed GCN5 acetyltransferase | inhibition, % at 15.6 µM | 350,000 tested, 0.17% active | AID 651687;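 active means every replicate shows inhibition of at least 40%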;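 further: 0% = neutral control wells and 100% = positive control wells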
PglD inh = inhibitors of Campylobacter jejuni PglD acetyltransferase; purified PglD enzyme, DTNB colorimetric CoA detection; inhibition, % at 12.5 µM; 360,000 tested, 0.098% active; AID 602405; in the data active means inhibition above about 16%, passing the limit was not always enough
Ecoli rRNA inh = selective bacterial rRNA inhibition in E. coli | E. coli WT GFP vs humanized-ribosome RFP mutants, fluorescence, 24 h; stronger effect = lower value; DMSO median 0, no signal -100 | 350,000 tested, 1.6% active | GFP signal change (wild-type ribosome), % (test concentration not listed);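 active means significant combined selectivity score with lowered wild-type GFP, culture density cut under 30%, mutant RFP and density less affected; inactive means any of these conditions unmet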
FN deposit inh = fibronectin deposition inhibition; AH1F fibroblasts, Alexa488-fibronectin deposition fluorescence, overnight; 350,000 tested, 0.086% active; AID 743247; inhibition, % at 12.6 µM;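 active means mean inhibition across replicates of 30% or more, regardless of how many single replicates reach that level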;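 further: positive control wells lacked labelled fibronectin entirely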
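Assay system: AH1F fibroblasts assembling fluorescent fibronectin matrix; Amount: 10000 AH1F cells per well; Buffer or medium: DMEM, 2% serum; Probe or stimulus: Alexa488-fibronectin, 24 nM final in well; Doses: single compound dose, delivered by pin transfer; Incubation: 1 h adhesion, overnight exposure; Measured by: fluorescence 485/525 nm; Read-out: fibronectin deposition inhibition.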
Env fusion inh = blocks HIV Env-driven cell-cell fusion; inhibition, % at 12.3 µM; 360,000 tested, 1.1% active; AID 651610; HeLa-JRFL Env/CEM21 cell fusion, luciferase;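 active means mean replicate inhibition score of at least 50 and every replicate individually at or above 50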;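 further: 0% = plate neutral controls and 100% = maraviroc near 300 nM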
Numbers without * were called inactive; ! = a repeat was not active; [ ] = another dose, or the depositor's remark.

Screening O=C(NCCc1ccccc1)c1ccc2c(c1)OCCO2 returned DENV2 CPE 0.6, PglD inh 4.3, FN deposit inh -5.3 and Env fusion inh 92.2*.
Screening Cc1ccc(S(=O)(=O)Nc2ccc3c(c2)C(=O)N([C@@H](C)CO)C[C@@H](C)[C@@H](CN(C)C(=O)Nc2c(C)noc2C)OCCCC[C@@H](C)O3)cc1 returned DENV2 CPE inconclusive, PGC1a acetyl inh -14.9, PglD inh 4.1, Ecoli rRNA inh -2.2, FN deposit inh -1.8 and Env fusion inh -10.1[16.7 µM].
Screening COC(=O)C[C@H]1CC[C@@H]2[C@H](COc3ccc(NC(=O)Nc4ccccc4C)cc3C(=O)N2C)O1 returned DENV2 CPE 10.1, PGC1a acetyl inh -0.2, PglD inh -5.1, Ecoli rRNA inh 2.3, FN deposit inh -7.8 and Env fusion inh 0.7[16.7 µM].
CN(C)Cc1c(O)ccc2c(=O)c(-c3ccccc3Cl)c(C(F)(F)F)oc12 was read as DENV2 CPE -3.4, PGC1a acetyl inh 9.0, PglD inh -1.2, Ecoli rRNA inh -14.6, FN deposit inh -1.2 and Env fusion inh 3.1.
Screening O=C(O)CC1(CC(=O)NCc2ccc(-c3cccs3)cc2)CCCCC1 returned DENV2 CPE -1.4, PGC1a acetyl inh 4.0, PglD inh 7.5, Ecoli rRNA inh -19.5*, FN deposit inh 8.0 and Env fusion inh -1.0.
Screening CN(C)/C=N/c1ncc(C(=O)c2ccc(-c3ccccc3)cc2)s1 returned DENV2 CPE -0.8, PGC1a acetyl inh -5.3, Ecoli rRNA inh -18.4*, FN deposit inh -16.0 and Env fusion inh 5.6.
C[C@@H](NC(=O)C[C@H]1C=C[C@@H](NC(=O)Nc2ccc3c(c2)OCO3)[C@H](CO)O1)c1ccccc1 was read as DENV2 CPE 6.3, PGC1a acetyl inh 3.1, PglD inh 0.7, Ecoli rRNA inh 1.6, FN deposit inh 0.0 and Env fusion inh 23.4[16.7 µM].
COc1ccc(-c2cnc3c(c2)C(=O)N([C@H](C)CO)C[C@H](C)[C@H](CN(C)Cc2cccnc2)O3)cc1 was read as DENV2 CPE -2.6, PGC1a acetyl inh 6.3, PglD inh 2.7, Ecoli rRNA inh 6.9, FN deposit inh -4.0 and Env fusion inh -2.1[16.7 µM].
For C[C@H]1CCCCO[C@H](CN(C)Cc2ccc3c(c2)OCO3)[C@@H](C)CN([C@@H](C)CO)C(=O)c2cc(NC(=O)Nc3ccc(C(F)(F)F)cc3)ccc2O1 the results were DENV2 CPE -32.9, PGC1a acetyl inh 78.7*, PglD inh -2.3, Ecoli rRNA inh -2.7, FN deposit inh -1.8 and Env fusion inh inconclusive.
For O=C(NNS(=O)(=O)c1ccc(F)cc1F)C1Cc2c(ccc3ccccc23)O1 (stereo not drawn) the results were PGC1a acetyl inh 2.5, PglD inh 6.6, FN deposit inh -1.5 and Env fusion inh 96.9*.
For O=C(NCc1ccccc1Cl)[C@H]1CCCN1C(=O)[C@H]1CCCN1C(=O)c1cccc2ccccc12 the results were DENV2 CPE inconclusive, Ecoli rRNA inh -22.9*, FN deposit inh -7.5 and Env fusion inh 15.0.
`Cc1noc(C)c1CSc1nc2ccccc2c(=O)n1-c1ccc(Cl)cc1` gave PGC1a acetyl inh -11.8, PglD inh 7.8, FN deposit inh 11.3 and Env fusion inh 62.0*.
`O=C(NCCc1c[nH]c2ccccc12)/C(=C\c1cccnc1)NC(=O)c1ccccc1Br` gave DENV2 CPE 41.5*, PGC1a acetyl inh -4.6, PglD inh -5.4, Ecoli rRNA inh -10.1, FN deposit inh 3.9 and Env fusion inh 17.2.
`Cc1ccc2nc3c(cc(S(=O)(=O)c4ccccc4)c(=N)n3Cc3ccco3)c(=O)n2c1` gave DENV2 CPE 5.7, PGC1a acetyl inh -1.5, PglD inh -9.1, Ecoli rRNA inh -21.1*, FN deposit inh 3.0 and Env fusion inh 7.8.
C[C@H]1CN([C@@H](C)CO)C(=O)c2cc(C#Cc3ccncc3)cnc2O[C@@H]1CN(C)CC1CCCC1 was read as DENV2 CPE 7.1, PGC1a acetyl inh -26.2, PglD inh -1.3, Ecoli rRNA inh 12.6, FN deposit inh -17.3 and Env fusion inh -22.4[16.7 µM].
For CC(=O)n1cc([C@@H]2C=C(C(=O)O)O[C@H](OCc3ccc(CO)cc3)C2)c2ccccc21 the results were DENV2 CPE 28.5*!, PGC1a acetyl inh 11.7, PglD inh -7.2, Ecoli rRNA inh 0.5, FN deposit inh -8.9 and Env fusion inh -18.1.
Screening Cc1ccc(S(=O)(=O)N2[C@@H](c3ccc(Br)cc3)C(C(=O)O)=CC[C@H]2c2ccc(C(C)C)cc2)cc1 returned DENV2 CPE 23.3*, PGC1a acetyl inh 8.1, PglD inh -0.2, Ecoli rRNA inh -23.1*, FN deposit inh -5.4 and Env fusion inh 28.8.
CCn1c2ccccc2c2cc(/C=N/NC(=O)c3ccncc3)ccc21 was read as DENV2 CPE -0.3, PglD inh 3.0, Ecoli rRNA inh -35.9*, FN deposit inh 9.2 and Env fusion inh -231.4.
CO[C@H]1CN(C)C(=O)c2cc(NC(=O)Nc3ccc(Cl)cc3)ccc2OC[C@H](C)N(C(=O)Nc2c(C)noc2C)C[C@H]1C was read as PGC1a acetyl inh -0.5, PglD inh 1.2, Ecoli rRNA inh -1.3, FN deposit inh -7.1 and Env fusion inh -2.6[16.7 µM].
O=C(NC1CCCCC1)N[C@H]1C=C[C@@H](CC(=O)N2CCOCC2)O[C@@H]1CO was read as DENV2 CPE 107.9*, PGC1a acetyl inh 6.3, PglD inh -1.7 and Ecoli rRNA inh 1.9.
`CC(C)C#Cc1ccc2c(c1)O[C@@H](CN(C)Cc1ccccc1)[C@@H](C)CN([C@@H](C)CO)S2(=O)=O` gave DENV2 CPE 2.3, PGC1a acetyl inh 98.6*, PglD inh 2.9, Ecoli rRNA inh -5.0, FN deposit inh -15.6 and Env fusion inh 32.9[16.7 µM].
For CCCc1cn(CC[C@@H]2CC[C@H](NC(=O)C3CCCC3)[C@H](CO)O2)nn1 the results were DENV2 CPE -12.2, PGC1a acetyl inh -7.5, PglD inh 0.8, Ecoli rRNA inh 0.7, FN deposit inh 1.6 and Env fusion inh -1.7[16.7 µM].
Screening Cc1cc(C(=O)COc2ccccc2C#N)c(C)n1C1CC1 returned DENV2 CPE 0.3, PGC1a acetyl inh -28.2, PglD inh -5.5, Ecoli rRNA inh -0.7, FN deposit inh -2.9 and Env fusion inh 24.1.
`COc1ccc(C(=O)N2CCCCC2c2cc(C(=O)NCc3cccnc3)no2)cc1` (stereo not drawn) gave DENV2 CPE 32.8*, PGC1a acetyl inh 0.0, PglD inh 3.0, Ecoli rRNA inh 11.4 and FN deposit inh 2.5.
`CS(=O)(=O)Nc1ccc2c(c1)[C@@H]1C[C@H](CC(=O)NCC(F)(F)F)O[C@H](CO)[C@@H]1O2` gave DENV2 CPE 11.2, PGC1a acetyl inh -0.5, PglD inh -1.7, Ecoli rRNA inh 2.2, FN deposit inh -3.8 and Env fusion inh -16.0[16.7 µM].
O=C(/C=C(\Nc1ccc(F)cc1)c1ccccc1)c1ccccc1 was read as DENV2 CPE -3.5, Ecoli rRNA inh -7.0, FN deposit inh -0.8 and Env fusion inh -84.4.
